Measurements taken from the EternaBench riboswitch data.

Test system: MS2 coat protein
Experiment: apparent Kd, MS2 coat protein; higher = weaker binding; RNA-MaP array; FMN 200 µM where present
How it was run: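 Stalled E. coli RNA polymerase transcribed each design on Illumina sequencing-chip clusters. The clusters were titrated with SNAP-549-labelled MS2 coat protein, starting at 0.7 or 1.5 nM and doubling up to 3 µM, first without ligand and then with constant ligand, in 100 mM Tris-HCl pH 7.5, 80 mM KCl, 4 mM MgCl2, BSA, DTT, yeast tRNA and Tween-20. Green signal was normalised to red-channel RNA signal and to the control-cluster median Fmax. The apparent Kd is the median of filtered binding-curve fits made for each cluster.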

[1] = designed as: OFF switch for flavin mononucleotide, no ligand
[2] = ligand present: flavin mononucleotide, designed as: OFF switch for flavin mononucleotide
[3] = designed as: ON switch for flavin mononucleotide, no ligand
[4] = ligand present: flavin mononucleotide, designed as: ON switch for flavin mononucleotide

Sequence	apparent Kd [1] [nM]	apparent Kd [2] [nM]	apparent Kd [3] [nM]	apparent Kd [4] [nM]
UUGUGCUUAGAGAAGGUUCAAACUACAUAUUGCGCACAUGAGGAUCACCCAUGUUGGUGAAUAAGAAAGGAUAUUUGACUGUAU	131	98		
UUGUUGUGUGUAGGAUAUGCGUGUUAUUAUUAUGCAGAAGGACAUGAGGAUCACCCAUGUGUAUUGUUAUUAUAUAUUAUAUAU	21.4	22.5		
UUUAAUCGAAACAUGAGGAUCACCCAUGUGUUGUAAUUAACAUAGGAUAUUUGUAUACUUUUGUAAGAGAAGGAUGAUAAUACU			22.4	15.8
UUUAGGAGUCAAGGAUAUGCUACCGUUUCGGUAGCAGAAGGUGAUCACAUGAGGAUCACCCAUGUAUGCAUGCGUGAGCGUGCU			50.1	623
UUUAGUUUAGGAUAUGUAGACAUUAACAUGAGGAUCACCCAUGUAGAUCCUGAAUUGGCUACAGAAGGGAGCAUUU	290	314		
UUUAGUUUAGGAUAUGUAGACGUUAACAUGAGGAUCACCCAUGUAGAUCCUGAAUUGGCUACAGAAGGAAGCAUUU	285	531		
UUUAUAAAUUAGAAGGCAUGAUGAAUUACAAUAGACAUGAGGAUCACCCAUGUGUAUUCAUGUCAUGAGGAUAUAGUCAUAUAU			8.91	6.45
UUUAUAAAUUAGAAGGCGAGAUGAAUUACAAUAGACAUGAGGAUCACCCAUGUGUAUUCAUGUCUUGAGGAUAUAGUCAUAUAU			118	58.1
UUUAUAUAGUAAGGAUAUGUAUUAAUUUUAUAGACAGAAGGUACUGACAUGAGGAUCACCCAUGUUUUAGUGUGGGCAUGUAGU	358	549		
UUUAUAUGAGGAUAUCCGAGGAGCCACAUGAGGAUCACCCAUGUCGUCUUUUGUGAUAGUGGAGAAGGUGUGUCAG	27.7	31.6		
UUUAUGUGAGGAUAUAGUACUCCUUCUAUUAUUAUUGAGUACUAGAAGGCACAUGAGGAUCACCCAUGUAGUAC	30	48.3		
UUUAUGUGAGGAUAUCAGUAGUAAAAAAAUAAAAUUACUACUGAGAAGGCACAUGAGGAUCACCCAUGUCCUUC	18.6	20		
UUUAUUAGUUAGAAGGCUUGAUGAAUUACAAUAGACAUGAGGAUCACCCAUGUGUAUUCAUGUCAAGAGGAUAUAGUCAUAUAU			13.7	6.54
UUUCCACAUGAGGAUCACCCAUGUCAGGAUAUUAGAUCUAUUUAUACAUAUAAUUAUUUAAGAAGGGACACUAA	18.1	16.9		
UUUCCGCAAGGAUAUACGGGCUGUGCUUUUCAUUUCUUACAACAUGAGGAUCACCCAUGUAGAAGGUGCUUCUU	208	217		
UUUGCAUACCGAGGAUAUUCAUAUAAUAAAUAAACAUGAGGAUCACCCAUGUGGCGAAAGCCUAGGGAGAAGGCGGAAUGCUUU			162	30.1
UUUGGGUCAGGAUAUUGUUAGUUUAGUUGUUUGUAUUAGUUCGAGAAGGGACAUGAGGAUCACCCAUGUGGUUA	70.5	77.5		
UUUUAACAUGAGGAUCACCCAUGUGAGGAUAUCGAAAUUUAUAUUAAUAUUAUUUUUUCGAGAAGGCACAUUUU	124	155		
UUUUAACAUGAGGAUCACCCAUGUGAGGAUAUCGAAAUUUAUAUUAAUAUUUAUUUUUCGAGAAGGCACAUUUU	164	159		
UUUUAACAUGAGGAUCACCCAUGUGAGGAUAUCGAAAUUUAUAUUAAUAUUUUUAUUACGAGAAGGCACAUUUU	73.5	69.8		
UUUUAACAUGAGGAUCACCCAUGUGAGGAUAUCGAAAUUUAUAUUUAUAUUAAUAUAUCGAGAAGGCACAUUUU	99	144		
UUUUAAUAAUAGAAGGAGGACUUCAUGAGGAUCACCCAUGUGUUAGUACUUAGGAUAUGUAAUAACAUGAGGAUCACCCAUGUC			44	42.4
UUUUACUAGUAAGGAUAUAUUAGCGAUUAGCUUGUAGAAGGUACAGUCUUAUGUAUAACAUGUUAACAUGAGGAUCACCCAUGU			52	34.2
UUUUAGUGAGGAUAUGUGGCUUCGAUCGUGAGAUCGAGGCUACAGAAGGCACAUGAGGAUCACCCAUGUUCCUG	15.7	55.7		
UUUUCUCGUGAGAAGGACAUGAGGAUCACCCAUGUAGGAUAUCGUGGGAGACAGGAAUUGAAUCUUCGGAUUCAAUUCCAGUCU			107	10.1
UUUUGAAAGUGAGGAUAUGACAUGAGGAUCACCCAUGUAAAGGGAGUUGAAUAUAUAGAAAGAUAUCAGAAGGCACAAAUGUUU	178	497		
UUUUGAUGAGGAUAUCGAGGUUAGUACAUGAGGAUCACCCAUGUUAUCCAGGUGUCGGUUCGAGAAGGUAUUGGAC	18.5	22.9		
